A selection: hits, their analogues and other compounds. The true share with any hit is near 2.3%.
STEP inh: blocks human striatal-enriched tyrosine phosphatase; 360,000 tested, 0.25% active; inhibition, % at 20 µM; recombinant STEP, OMFP fluorogenic substrate, fluorescence;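 active = inhibition at 20 µM, scaled per plate between control wells, above about 37%, limit read from the data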
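Test system: STEP tyrosine phosphatase / Reagent: OMFP at 25 µM / Doses: 20 µM, 1% DMSO / Read-out: percent inhibition scaled to no-enzyme and uninhibited-enzyme controls, plate-pattern corrected / Detection: FITC-channel fluorescence of OMFP product / Medium: Bis-Tris buffer pH 6.0, 2.5 mM DTT, 0.005% Tween 20 / Schedule: 20 min at room temperature, dark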
SUMO1-SIM PPI: SUMO1-SIM interaction modulation | P63165 | AID 602429 | inhibition, % at 20 µM | 360,000 tested, 0.33% active | SUMO1 binding to a labelled peptide, TR-FRET, 1 h; in the data active = inhibition above about 37%
Scp1 inh: Scp-1 (human) phosphatase inhibition. inhibition, % at 20 µM. AID 493091. 340,000 tested, 0.88% active. Recombinant Scp1, phosphopeptide, malachite green phosphate absorbance;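 active = inhibition above about 50% at 20 µM, limit read from the data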
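Assay system: SCP-1 catalytic fragment, aa 76-261 | Buffer or medium: Tris acetate buffer pH 5.5 with MgCl2 and Tween-20 | Compound: One concentration, 20 µM, with 1.0% DMSO | Also added: Phospho 17-mer peptide substrate | Signal: Absorbance at 630 nm | Incubation: 45 min enzyme reaction at room temperature | Measure: % inhibition of SCP-1 phosphate liberation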
Rpn11 block: inhibitors of human proteasome Rpn11 | human 26S proteasome, Ub4-pepOG fluorescence polarization; 20S core pre-blocked with epoxomicin | inhibition, % at 20 µM | 360,000 tested, 0.59% active;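 active = inhibition at 20 µM, scaled to each plate's controls, above about 33%, limit read from the data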
LMPTP inh: blocks human LMPTP phosphatase. P24666. recombinant LMPTP-A, OMFP fluorogenic substrate, fluorescence intensity. inhibition, % at 20 µM. 360,000 tested, 0.22% active. AID 651560;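 active = compounds that cut the enzyme signal by at least half of the control window in the single-dose screen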
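material = LMPTP-A | quantity = 0.625 nM enzyme | reagent = OMFP substrate, 400 µM final | buffer or medium = Bis-Tris pH 6.0, DTT, detergent | detection = endpoint fluorescence intensity from OMFP dephosphorylation | dosing = single 20 µM dose | read-out basis = % inhibition relative to no-enzyme and uninhibited control wells | control set = no-enzyme and uninhibited controls | timing = 50 min at room temperature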
DNMT1 block: DNMT1 (human) enzyme inhibition; DNMT1 molecular beacon, Hinp1I cleavage, fluorescence; P26358; inhibition (reported as % activation of signal), % at 10 µM; 360,000 tested, 0.83% active; in the data active = inhibition above about 50%
Rpn11 confirm: confirmation of human proteasome Rpn11 inhibitors; shares compounds with Rpn11 block; purified human 26S proteasome, Ub4-pepOG fluorescence polarization; proteasome pretreated with epoxomicin; inhibition, % at 20 µM; 1,900 tested, 29% active
MMP-2 inh: MMP-2 (human) inhibition counter-screen. 1,900 tested, 4% active. inhibition, % at 20 µM. recombinant MMP-2, FRET peptide cleavage fluorescence. shares compounds with Rpn11 block. AID 602330;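 also: human MMP-2 activated beforehand with APMA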
Target sequence (P08253 whole entry, looked up): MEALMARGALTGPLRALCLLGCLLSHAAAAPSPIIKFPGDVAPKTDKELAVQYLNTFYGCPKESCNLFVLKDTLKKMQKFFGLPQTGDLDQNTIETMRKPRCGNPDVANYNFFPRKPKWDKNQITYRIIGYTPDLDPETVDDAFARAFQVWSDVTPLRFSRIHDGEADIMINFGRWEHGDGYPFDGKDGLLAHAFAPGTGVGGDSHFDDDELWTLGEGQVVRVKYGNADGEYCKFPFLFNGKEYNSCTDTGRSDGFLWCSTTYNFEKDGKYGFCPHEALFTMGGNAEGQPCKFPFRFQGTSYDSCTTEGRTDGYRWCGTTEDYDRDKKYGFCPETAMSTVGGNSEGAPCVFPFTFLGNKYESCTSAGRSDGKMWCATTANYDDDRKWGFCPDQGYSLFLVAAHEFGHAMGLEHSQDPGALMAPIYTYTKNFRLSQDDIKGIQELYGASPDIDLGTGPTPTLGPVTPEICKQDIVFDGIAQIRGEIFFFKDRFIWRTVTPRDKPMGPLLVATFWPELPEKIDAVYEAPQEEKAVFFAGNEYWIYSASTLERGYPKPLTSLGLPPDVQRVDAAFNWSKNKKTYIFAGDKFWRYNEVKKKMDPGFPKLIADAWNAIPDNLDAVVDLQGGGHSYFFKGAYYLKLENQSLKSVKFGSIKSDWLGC
Thrombin inh: thrombin (bovine) inhibition counter-screen; shares compounds with Rpn11 block; bovine thrombin cleavage of Ub4-pepOG, fluorescence polarization; inhibition, % at 20 µM; 1,900 tested, 13% active;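 active = mean inhibition at least 40% at 20 µM, or signal 3 deviations below plate average, so some actives read negative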
Numbers stand for hits; – = inactive; · = no result shown. Rule as the data show it, unless noted: active = inhibition above about 40%; inactive = the rest.

SMILES	STEP inh	SUMO1-SIM PPI	Scp1 inh	Rpn11 block	LMPTP inh	DNMT1 block	Rpn11 confirm	MMP-2 inh	Thrombin inh
CCOc1ccc(-n2c(O)c(/C=C3\C=Nc4ccccc43)c(=O)[nH]c2=O)cc1	–	–	–	–	–	–	·	·	·
COc1ccccc1-n1c(O)c(/C=C2\C=Nc3ccccc32)c(=O)[nH]c1=O	–	–	–	47.8	–	–	–	–	–
Cc1cccc(N2CCN(Cc3ccc4c(c3)OCO4)CC2)c1C	–	–	–	–	–	–	·	·	·
CCN(CC)c1ccc(N=Cc2c(O)n(-c3cc(OC)ccc3OC)c(=O)[nH]c2=O)cc1	–	–	–	40.4	–	–	46.5	–	41.8
Cc1nc2cc(OC(=O)N(C)Cc3cccc(-c4ccncc4)c3)ccc2s1	·	–	·	·	–	·	·	·	·
CN(C)c1ccc(/C=C/C=C2/C(=O)NC(=O)N(c3ccccc3)C2=O)cc1	–	–	–	95.1	–	–	65.0	–	–
CCc1ccc(N2C(=O)NC(=O)/C(=C\c3cccn3CCOc3ccc(C(C)C)cc3)C2=O)cc1	–	–	–	61.8	–	–	–	–	–
CCOc1ccc(N2C(=O)/C(=C/c3ccc(C)o3)C(=O)NC2=S)cc1	–	–	–	77.3	–	50.1	–	56.5	–
COc1ccc(-n2c(/C=C/c3ccc(O)c(O)c3)nc3ccccc3c2=O)cc1	–	–	–	120.0	–	–	71.8	–	52.7
COc1ccc(/C=N\N=C(N)N)cc1	–	–	–	–	–	–	·	·	·
CCCCC(=O)N/N=C/c1c(O)n(Cc2ccc(F)cc2)c(=O)[nH]c1=O	–	–	–	50.0	–	–	–	–	–
O=C1NC(=O)C(=Cc2ccc(-c3ccc(Cl)cc3)o2)C(=O)N1	–	–	–	–	–	–	·	·	·
Cc1ccc(-n2c(O)c(/C=N/N3CCCCC3c3cccnc3)c(=O)[nH]c2=S)cc1 (stereo not given)	–	–	–	54.9	–	–	51.5	–	–
NS(=O)(=O)c1ccc(N=Cc2c(O)n(C3CCCCC3)c(=O)n(C3CCCCC3)c2=O)cc1	–	–	–	72.3	–	–	–	–	–
CC1=CC2OC3CC4OC(=O)C=CC=CC(C(C)O)OCC(O)C5(C)OC5C(=O)OCC2(CC1O)C4(C)C31CO1 (stereo not given)	–	–	–	–	–	–	·	·	·
Cc1cccc(-n2c(=S)[nH]c3ccccc3c2=O)n1	–	–	–	–	–	–	·	·	·
CCOc1ccccc1-n1c(O)c(C=Nc2c(C)n(C)n(-c3ccccc3)c2=O)c(=O)[nH]c1=O	–	–	–	–	–	–	·	·	·
Cn1c(O)c(/C=N/NC(=O)c2ccncc2)c(=O)n(C)c1=S	–	–	–	96.2	–	–	–	–	–
Cc1ccc(N2C(=O)NC(=O)/C(=C\C=C\c3ccco3)C2=O)cc1	–	–	–	–	–	–	·	·	·
Cn1c(O)c(/C=N/NC(=O)c2ccncc2)c(=O)[nH]c1=S	–	–	–	–	–	–	·	·	·
NC(N)=N/N=C/c1ccc(N(c2ccccc2)c2ccccc2)cc1	–	99.8	–	90.9	–	–	71.1	–	–
CCn1c(O)c(C=Nc2ccc(S(N)(=O)=O)cc2)c(=O)n(CC)c1=S	–	–	–	·	–	–	·	·	·
C=CCn1c(O)c(/C=C2\C=Nc3ccccc32)c(=O)[nH]c1=O	–	–	–	60.3	–	–	–	–	–
COc1ccc(OC)c(-n2c(O)c(C=Nc3c(C)n(C)n(-c4ccccc4)c3=O)c(=O)[nH]c2=S)c1	–	–	–	66.3	–	–	40.7	–	–

Screening data as filed in PubChem BioAssay.
